The record followed here is ChEMBL document CHEMBL4304791, “DABMA: A Derivative of ABMA with Improved Broad-Spectrum Inhibitory Activity of Toxins and Viruses” (ACS Med Chem Lett, 2019).

The structures appear in SMILES notation. pEC50: −log10 of the molar value. Activity calls are given as the source filed them. The calls are words filed in the database; no cut-off is given here. A value given as a limit tells only on which side of the number the result lay.

The subject of data set [1] is A549. Nature of the data set: Selectivity index, ratio of CC50 for cytotoxicity against human A549 cells to EC50 for cytoprotective activity in diphtheria-induced cytotoxicity in human A549 cells.
Data set [2] concerns L929. Nature of the data set: Cytoprotective activity in Pseudomonas aeruginosa exotoxin-induced toxicity in mouse L929 cells assessed as protection of protein synthesis after 18 hrs followed by replacement of [14c]-Leucine containing medium and measured after 4 hrs by liquid scintillation analysis by liquid scintillation analysis. It is filed as functional, cell-based. In a few lines: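 L929 cells were intoxicated with increasing doses of Pseudomonas exotoxin A for 18 h with compound (30 μM) or DMSO present. Protein synthesis was measured; duplicate wells, mean ± SD, one representative experiment (n = 3).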

Data set [3] has as its system Zaire ebolavirus. In words: Antiviral activity against Zaire EBOV-mayinga expressing GFP infected in human HeLa cells preincubated for 1 hr followed by viral infection after 24 hrs by DAPI-staining based fluorescence assay relative to control. It is filed as functional, 1976.
Data set [4] relates to A549. In words: Induction of lysosomal activation in human A549 cells assessed as increase in endosomal volume by measuring Lamp 1 expression at 30 uM incubated for 6 hrs by immunostaining based confocal microscopic analysis. The format is functional, cell-based.
The test system of data set [5] is A549. In words: Induction of lysosomal activation in human A549 cells assessed as increase in endosomal volume by measuring Rab7 expression at 30 uM incubated for 6 hrs by immunostaining based confocal microscopic analysis. It is filed as functional, cell-based. In a few lines:
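A549 cells were pretreated 6 h with compound or DMSO and immunostained for Rab7, with DAPI nuclei. Confocal imaging; fluorescence quantified in >30 cells (mean ± SEM), unpaired t test versus DMSO.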

A short description of data set [6]: Selectivity index, ratio of CC50 for cytotoxicity against human HeLa cells to ratio of EC50 for Antiviral activity against Zaire EBOV-mayinga strain expressing GFP infected in human HeLa cells. It is filed as toxicity, cell-based. The note with it: read-out: Ratio CC50/EC50.
Data set [7] has as its system A549. Nature of the data set: Induction of morphological changes in human A549 cells assessed as change in mitochondria at 30 uM incubated for 24 hrs by MitoTracker Red based inverted microscopic method. It is filed as functional, cell-based.
Data set [8] relates to HUVEC. In words: Cytotoxicity against HUVEC assessed as reduction in cell viability at >100 uM incubated for 20 hrs and measured after 2 hrs by Alamar blue assay. It is filed as cell-based. The note with it: human. On the technique in general: Resazurin is reduced to fluorescent resorufin, in cell work by metabolically active cells.
The test system of data set [9] is Vero. Nature of the data set: Cytoprotection activity in African green monkey Vero cells assessed as inhibition of diphtheria induced toxicity incubated for 20 hrs followed by replacement of [14c]-Leucine containing medium and measured after 4 hrs by liquid scintillation analysis. The note with it: Chlorocebus sabaeus. The format is functional, cell-based.
Data set [10] has as its system A549. Nature of the data set: Increase in cholesterol accumulation in human A549 cells at 30 uM incubated for 18 hrs by choelesterol-avid filipin-3 staining based confocal microscopic analysis. It is filed as functional, cell-based. The gist of the method:
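A549 cells were treated 18 h with compound or DMSO, fixed, and stained with Filipin III for cholesterol. Confocal imaging; fluorescence quantified in >30 cells (mean ± SEM), unpaired t test versus DMSO.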

The subject of data set [11] is PC-3. Nature of the data set: Cytoprotection activity in human PC3 cells assessed as inhibition of diphtheria induced toxicity incubated for 20 hrs followed by replacement of [14c]-Leucine containing medium and measured after 4 hrs by liquid scintillation analysis. The format is functional, cell-based.

A word on the pEC50: it is the EC50 on a negative log10 scale, so that one unit is a factor of ten.

Regarding `COc1ccc(Br)cc1CNC12CC3CC(C)(CC(C)(C3)C1)C2`, the “Ratio CC50/EC50” value in data set [1] worked out at 4.7. Besides, the pEC50 in data set [2] is 4.68. Moreover, in data set [3], the “inhibition (INH)” value is on record as more than 50%. Besides, the result in data set [4], in data set [5], in data set [9], in data set [10] and in data set [11] was Active. In addition, the selectivity ratio in data set [6] was 120. In addition, in data set [7], the outcome was inactive. Besides, the Activity result in data set [8] is recorded as “Toxic”.
